The values that follow come from ChEMBL document CHEMBL1649483, “Molecular analysis of the gyrA and gyrB quinolone resistance-determining regions of fluoroquinolone-resistant Clostridium difficile mutants selected in vitro” (2009).

Assay type in all cases: functional
The test system of assay [1] is Clostridioides difficile. Kind of assay: Antimicrobial activity against Clostridium difficile A422i harboring GyrA Asp81Asn mutant gene selected after 8 ug/ml of moxifloxacin by Etest method. The method in brief:
(§1)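 Stable in vitro-selected mutant tested for gatifloxacin susceptibility by Etest, per the manufacturer's instructions, with an 8 μg/ml breakpoint. For selection, the parent was grown in antibiotic-free brain heart infusion (BHI) for 24 h at 35°C under anaerobic conditions. […] Later steps used double the MIC. Stability was confirmed by three subcultures.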

In assay [2] the test system is Clostridioides difficile. Kind of assay: Antimicrobial activity against Clostridium difficile CD5 1-g harboring GyrA Ala92Glu and GyrB Ser416Ala mutant genes selected after 8 ug/ml of moxifloxacin by Etest method.
Assay [3] has as its system Clostridioides difficile. Kind of assay: Antimicrobial activity against Clostridium difficile 630E harboring GyrA Ala118Val mutant gene selected after 8 ug/ml of levofloxacin by Etest method. The method, boiled down: as §1
In assay [4] the test system is Clostridioides difficile. The assay is described as follows: Antimicrobial activity against Clostridium difficile 630C selected after 4 ug/ml of levofloxacin by Etest method. The method, boiled down:
as §1

Assay [5] concerns Clostridioides difficile. The assay is described as follows: Antimicrobial activity against Clostridium difficile 630B selected after 4 ug/ml of levofloxacin by Etest method. The method, boiled down:
as §1

For assay [6], the system named is Clostridioides difficile. The assay is described as follows: Antimicrobial activity against Clostridium difficile CD5A harboring GyrB Ser416Ala mutant gene selected after 4 ug/ml of levofloxacin by Etest method.
The test system of assay [7] is Clostridioides difficile. Kind of assay: Antimicrobial activity against Clostridium difficile BI2f harboring GyrB Arg447Lys and Asp426Asn mutant gene selected after 32 ug/ml of moxifloxacin by Etest method. The method, boiled down:
as §1

Assay [8] has as its system Clostridioides difficile. Kind of assay: Antimicrobial activity against Clostridium difficile CD5f harboring GyrB Ser416Ala mutant gene selected after 4 ug/ml of moxifloxacin by Etest method.
Assay [9] relates to Clostridioides difficile. Kind of assay: Antimicrobial activity against Clostridium difficile 630b selected after 2 ug/ml of moxifloxacin by Etest method. The method, boiled down:
as §1

For assay [10], the system named is Clostridioides difficile. The assay is described as follows: Antimicrobial activity against Clostridium difficile A422d selected after 4 ug/ml of moxifloxacin by Etest method. The method in brief: as §1
Assay [11] relates to Clostridioides difficile. The assay is described as follows: Antimicrobial activity against Clostridium difficile 630e selected after 4 ug/ml of moxifloxacin by Etest method. The method in brief: as §1
Assay [12] deals with Clostridioides difficile. Kind of assay: Antimicrobial activity against Clostridium difficile C253C selected after 4 ug/ml of levofloxacin by Etest method.
Assay [13] relates to Clostridioides difficile. Kind of assay: Antimicrobial activity against Clostridium difficile CD5C harboring GyrB Ser416Ala mutant gene selected after 4 ug/ml of levofloxacin by Etest method.
Assay [14] concerns Clostridioides difficile. Kind of assay: Antimicrobial activity against Clostridium difficile A422C selected after 4 ug/ml of levofloxacin by Etest method. The method in brief:
as §1

The test system of assay [15] is Clostridioides difficile. Kind of assay: Antimicrobial activity against Clostridium difficile C253b selected after 2 ug/ml of moxifloxacin by Etest method.
Assay [16] deals with Clostridioides difficile. Kind of assay: Antimicrobial activity against Clostridium difficile 630a selected after 2 ug/ml of moxifloxacin by Etest method. The method in brief: as §1
Assay [17] relates to Clostridioides difficile. The assay is described as follows: Antimicrobial activity against Clostridium difficile C253E selected after 8 ug/ml of levofloxacin by Etest method.
Assay [18] concerns Clostridioides difficile. Kind of assay: Antimicrobial activity against Clostridium difficile CD5h harboring GyrA Ala118Ser, Thr82Ala and GyrB Ser416Ala mutant gene selected after 8 ug/ml of moxifloxacin by Etest method.
For assay [19], the system named is Clostridioides difficile. Kind of assay: Antimicrobial activity against Clostridium difficile C253B selected after 4 ug/ml of levofloxacin by Etest method.
The test system of assay [20] is Clostridioides difficile. Kind of assay: Antimicrobial activity against Clostridium difficile CD5i harboring GyrA Ala92Glu and GyrB Ser416Ala mutant genes selected after 8 ug/ml of moxifloxacin by Etest method.
Assay [21] concerns Clostridioides difficile. The assay is described as follows: Antimicrobial activity against Clostridium difficile 630F harboring GyrA Ala118Val mutant gene selected after 8 ug/ml of levofloxacin by Etest method. The method, boiled down:
as §1

Assay [22] deals with Clostridioides difficile. Kind of assay: Antimicrobial activity against Clostridium difficile C253f selected after 4 ug/ml of moxifloxacin by Etest method.
For assay [23], the system named is Clostridioides difficile. Kind of assay: Antimicrobial activity against Clostridium difficile A422G harboring GyrA Thr82Ile and GyrB Leu451Phe mutant genes selected after 8 ug/ml of levofloxacin by Etest method. The method, boiled down: as §1
For assay [24], the system named is Clostridioides difficile. Kind of assay: Antimicrobial activity against Clostridium difficile 630g harboring GyrB […] mutant gene selected after 8 ug/ml of moxifloxacin by Etest method. The method in brief:
as §1

For assay [25], the system named is Clostridioides difficile. Kind of assay: Antimicrobial activity against Clostridium difficile CD5 1-g harboring GyrA Ala92Glu and GyrB Ser416Ala mutant genes selected after 8 ug/ml of moxifloxacin by agar dilution method.
The test system of assay [26] is Clostridioides difficile. The assay is described as follows: Antimicrobial activity against Clostridium difficile A422d selected after 4 ug/ml of moxifloxacin by agar dilution method. In general terms: In agar dilution, organisms are placed on agar that contains the substance at set levels.
The subject of assay [27] is Clostridioides difficile. The assay is described as follows: Antimicrobial activity against Clostridium difficile C253E selected after 8 ug/ml of levofloxacin by agar dilution method.
In assay [28] the test system is Clostridioides difficile. The assay is described as follows: Antimicrobial activity against Clostridium difficile 630h harboring GyrB […] mutant gene selected after 8 ug/ml of moxifloxacin by agar dilution method.
The test system of assay [29] is Clostridioides difficile. Kind of assay: Antimicrobial activity against Clostridium difficile A422b selected after 2 ug/ml of moxifloxacin by agar dilution method.
The subject of assay [30] is Clostridioides difficile. Kind of assay: Antimicrobial activity against Clostridium difficile 630D harboring GyrA Ala118Val mutant gene selected after 8 ug/ml of levofloxacin by agar dilution method.
The subject of assay [31] is Clostridioides difficile. The assay is described as follows: Antimicrobial activity against Clostridium difficile A422a selected after 2 ug/ml of moxifloxacin by agar dilution method.
Assay [32] relates to Clostridioides difficile. The assay is described as follows: Antimicrobial activity against Clostridium difficile A422F harboring GyrB Leu451Phe mutant gene selected after 8 ug/ml of levofloxacin by agar dilution method.
In assay [33] the test system is Clostridioides difficile. The assay is described as follows: Antimicrobial activity against Clostridium difficile CD5i harboring GyrA Ala118Ser, Thr82Ala and GyrB Ser416Ala mutant genes selected after 8 ug/ml of moxifloxacin by agar dilution method.
In assay [34] the test system is Clostridioides difficile. The assay is described as follows: Antimicrobial activity against Clostridium difficile CD25 expressing tcdA, tcdB gene and GyrB Ser416Ala mutant by agar dilution method.
For assay [35], the system named is Clostridioides difficile. The assay is described as follows: Antimicrobial activity against Clostridium difficile C253f selected after 4 ug/ml of moxifloxacin by agar dilution method.
Assay [36] has as its system Clostridioides difficile. Kind of assay: Antimicrobial activity against Clostridium difficile C253h harboring GyrA Ala118Ser mutant gene selected after 8 ug/ml of moxifloxacin by agar dilution method.
The test system of assay [37] is Clostridioides difficile. The assay is described as follows: Antimicrobial activity against Clostridium difficile CD5a harboring GyrB Ser416Ala mutant gene selected after 2 ug/ml of moxifloxacin by agar dilution method.
Assay [38] has as its system Clostridioides difficile. The assay is described as follows: Antimicrobial activity against Clostridium difficile C253b selected after 2 ug/ml of moxifloxacin by agar dilution method.
Assay [39] concerns Clostridioides difficile. The assay is described as follows: Antimicrobial activity against Clostridium difficile C253e selected after 4 ug/ml of moxifloxacin by agar dilution method.
Assay [40] deals with Clostridioides difficile. The assay is described as follows: Antimicrobial activity against Clostridium difficile 630C selected after 4 ug/ml of levofloxacin by agar dilution method.
Assay [41] deals with Clostridioides difficile. The assay is described as follows: Antimicrobial activity against Clostridium difficile 630A selected after 4 ug/ml of levofloxacin by agar dilution method.
In assay [42] the test system is Clostridioides difficile. Kind of assay: Antimicrobial activity against Clostridium difficile C253c selected after 2 ug/ml of moxifloxacin by agar dilution method.
For assay [43], the system named is Clostridioides difficile. Kind of assay: Antimicrobial activity against Clostridium difficile BI2a harboring GyrB Arg447Lys mutant gene selected after 2 ug/ml of moxifloxacin by agar dilution method.

Broadly, the MIC is the lowest concentration that inhibits growth of the organism. On to `COc1c(N2CCNC(C)C2)c(F)cc2c(=O)c(C(=O)O)cn(C3CC3)c12` (stereo not drawn) [GATIFLOXACIN], for which the minimum inhibitory concentration (MIC) with Clostridioides difficile [1] was no less than 32 mg/L; in the assay with Clostridioides difficile [2], 3 mg/L; in the assay on Clostridioides difficile [3], 3 mg/L; in the assay with Clostridioides difficile [4], 0.75 mg/L; in the assay on Clostridioides difficile [5] it was 0.75 mg/L; in the assay on Clostridioides difficile [6], 0.5 mg/L. In addition, the MIC with Clostridioides difficile [7] worked out at 6 mg/L; in the assay on Clostridioides difficile [8], 0.75 mg/L; in the assay on Clostridioides difficile [9], 0.75 mg/L; in the assay on Clostridioides difficile [10] it was 1.5 mg/L; in the assay with Clostridioides difficile [11], 2 mg/L; in the assay on Clostridioides difficile [12], 0.5 mg/L. Also, the MIC in the assay with Clostridioides difficile [13] was 0.5 mg/L; in the assay with Clostridioides difficile [14], 1 mg/L; with Clostridioides difficile [15] it was 1 mg/L; in the assay with Clostridioides difficile [16], 0.75 mg/L; in the assay on Clostridioides difficile [17], 1 mg/L; with Clostridioides difficile [18], 16 mg/L. Further, the MIC in the assay on Clostridioides difficile [19] is 0.5 mg/L; in the assay with Clostridioides difficile [20], 3 mg/L; in the assay with Clostridioides difficile [21], 3 mg/L; with Clostridioides difficile [22], 1 mg/L; with Clostridioides difficile [23], no less than 32 mg/L; in the assay with Clostridioides difficile [24], no less than 32 mg/L.
Regarding `C[C@H]1COc2c(N3CCN(C)CC3)c(F)cc3c(=O)c(C(=O)O)cn1c23.C[C@H]1COc2c(N3CCN(C)CC3)c(F)cc3c(=O)c(C(=O)O)cn1c23.O` [LEVOFLOXACIN], the MIC worked out at 16 mg/L in the assay on Clostridioides difficile [25]; 4 mg/L in the assay with Clostridioides difficile [26]; 2 mg/L in the assay on Clostridioides difficile [27]; 64 mg/L in the assay with Clostridioides difficile [28]; 4 mg/L with Clostridioides difficile [29]; 8 mg/L with Clostridioides difficile [30]. The MIC in the assay with Clostridioides difficile [31] amounted to 4 mg/L; in the assay on Clostridioides difficile [32], 2 mg/L; with Clostridioides difficile [33], 64 mg/L; against Clostridioides difficile [34], 2 mg/L; in the assay with Clostridioides difficile [35] it was 4 mg/L; in the assay with Clostridioides difficile [36] it was 64 mg/L. In addition, the minimum inhibitory concentration (MIC) with Clostridioides difficile [37] was 2 mg/L; in the assay on Clostridioides difficile [38] it was 4 mg/L; with Clostridioides difficile [39], 4 mg/L; in the assay on Clostridioides difficile [40], 1 mg/L; in the assay on Clostridioides difficile [41], 1 mg/L; in the assay on Clostridioides difficile [42] it was 4 mg/L. Also, in the assay with Clostridioides difficile [43], the MIC came out at 8 mg/L.
